# High-throughput results from PubChem.
# The list is not random: actives were taken first. Their share in the collection is about 2.1%.
# ARNT TACC3 PPI: disruptors of human ARNT/TACC3 interaction; Q9Y6A5; AlphaScreen His-ARNT PAS-B/GST-TACC3 binding, luminescence; TACC3 fragment carries E629A point mutation; inhibition, % at 9.99 µM; 390,000 tested, 0.66% active;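 active means mean inhibition of replicates at least 50% and at least half of replicates each reaching 50%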
# SUMO Mot1 rescue: SUMOylation pathway inhibition by Mot1-301 growth rescue; S. cerevisiae Mot1-301 growth rescue, ATP luminescence, 38.5C; percent above DMSO median, 100 means doubled; growth rescue, % at 18.8 µM; 320,000 tested, 1% active; AID 2716;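 active means every valid replicate shows activation above 250% relative to neutral control wells; inactive means the rest, any valid replicate at or below 250%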
# RTF Ca sens inh: cardiac RTF calcium desensitization | P19429+P45379 | IANBD-labeled cardiac RTF, Ca2+ fluorescence | inhibition, % at 7.15 µM | 340,000 tested, 0.12% active | AID 493244;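 active means inhibition above the mean inhibition of all tested compounds plus 3 SD, cut at about 17% in these data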;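 further: assay run at fixed EC70 calcium of 1.6 mM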
# UCH37 inh: blocks the human deubiquitinase UCH37. Q9Y5K5. purified proteasome/UCH37, Ub-AMC cleavage fluorescence. inhibition, % (concentration not given with the values). 330,000 tested, 0.33% active;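 active means mean inhibition over replicate wells above about 20%, limit read from the data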
# Target sequence (Q9Y5K5 whole entry, looked up): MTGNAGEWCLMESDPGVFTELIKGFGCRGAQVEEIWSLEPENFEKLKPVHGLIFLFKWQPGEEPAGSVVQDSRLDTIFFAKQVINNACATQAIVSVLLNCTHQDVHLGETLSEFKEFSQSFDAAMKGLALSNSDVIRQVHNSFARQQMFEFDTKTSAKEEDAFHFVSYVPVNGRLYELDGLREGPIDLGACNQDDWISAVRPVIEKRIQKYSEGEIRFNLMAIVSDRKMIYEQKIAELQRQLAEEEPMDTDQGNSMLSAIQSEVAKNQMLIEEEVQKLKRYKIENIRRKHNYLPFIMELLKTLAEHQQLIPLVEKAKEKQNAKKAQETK
#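 assay system = human UCH37 enzyme supplied as purified proteasome complex | amount = proteasome at 0.15 nM in the dispensed enzyme solution | schedule = 30 min compound-proteasome preincubation then 25 min substrate reaction, room temperature | measured by = fluorescence, ex 355 nm, em 460 nm | benchmarks = no-proteasome wells (full inhibition) and compound-free wells (no inhibition)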
# Efflux pump mplx: antifungal efflux pump inhibition, Nile Red retention | S. cerevisiae Candida pump triplex | inhibition, % at 10 µM | 330,000 tested, 0.44% active | AID 485275;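 active means plate passing quality check with inhibition over a set limit, or well fluorescence over plate mean plus 4 SD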;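 further: Nile Red retained in pooled yeast measured as flow cytometry median fluorescence; higher means more Nile Red kept so more efflux inhibition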
# RTF Ca sens act: cardiac RTF calcium sensitization. activation, % at 7.2 µM. IANBD-labeled TnC RTF fluorescence at EC20 calcium; 0% EC20 calcium, 100% full calcium. P19429+P45379. 340,000 tested, 0.24% active. AID 493008;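 active means activation above the mean over all tested compounds plus 3 SD, cut at about 30% in these data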;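 further: rise in fluorescence read as greater calcium sensitivity of cardiac thin filaments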
# Mot1 SUMO dose: yeast SUMO pathway inhibition in dose response. shares compounds with SUMO Mot1 rescue. growth activity, percent, % at 42 µM. 2,300 tested, under 10 active. S. cerevisiae Mot1-301 galactose growth, ATP luminescence, 24 h; -100 = growth of slx-deleted rescue strain;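 active means Signal drops as the depositor expects, and the fitted half-maximal dose is no more than ten times the top valid tested dose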;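 further: more negative values mean stronger growth rescue toward the control strain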
# Cmpd fluor yeast: counter-screen for efflux pump inhibitors: compound fluorescence; shares compounds with Efflux pump mplx; S. cerevisiae AD/pABC3, flow cytometry; fluorescence ratio to DMSO, % at 10 µM; 1,700 tested, 4% active; AID 588517;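 active means fluorescence ratio to DMSO above its plate's cutoff, the plate mean ratio plus 5 SD, cut at about 210% in these data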;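 further: unstained yeast with no Nile Red so the signal is compound autofluorescence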
# Mdr1 pump inh: blocks the Candida albicans Mdr1 efflux pump in yeast; shares compounds with Efflux pump mplx; inhibition, % at 10 µM; S. cerevisiae AD/CaMDR1, Nile Red efflux, flow cytometry; 1,700 tested, 1% active; in the data active means inhibition above about 26%;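 further: higher means more Nile Red retained so more efflux inhibition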
# CaCdr2 efflux inh: inhibitors of Candida albicans Cdr2 efflux pump; shares compounds with Efflux pump mplx; S. cerevisiae AD/CaCDR2, Nile Red retention, flow cytometry; Nile Red retention ratio vs DMSO, % at 10 µM; 1,700 tested, 4% active; in the data active means Nile Red retention ratio vs DMSO above about 190%;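 further: higher ratio means more blocking of Cdr2 efflux of the dye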
# CaCdr1 efflux inh: blocks the Candida albicans Cdr1 efflux pump in yeast. shares compounds with Efflux pump mplx. S. cerevisiae AD/CaCDR1, Nile Red efflux, flow cytometry. inhibition, % at 10 µM. 1,700 tested, 1% active. AID 588522;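 active means inhibition above the screen-wide mean plus twice its standard deviation, cut at about 32% in these data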
# UCH37 confirm: UCH37 Ub-AMC cleavage inhibition, confirmed | AID 624100 | inhibition, % at 20 µM | Proteasome-bound UCH37, Ub-AMC cleavage fluorescence | shares compounds with UCH37 inh | 480 tested, 27% active;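 active means average inhibition over replicates above about 50%, so the earlier screening hit is confirmed, limit read from the data; inactive means the rest, counted as false positives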;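 further: based on cleavage rate fitted by regression over a 30 min kinetic read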
# Numbers stand for hits; - = inactive; . = no result given; + = active, no number.
SMILES,ARNT TACC3 PPI,SUMO Mot1 rescue,RTF Ca sens inh,UCH37 inh,Efflux pump mplx,RTF Ca sens act,Mot1 SUMO dose,Cmpd fluor yeast,Mdr1 pump inh,CaCdr2 efflux inh,CaCdr1 efflux inh,others
Cc1nn(-c2ccccc2)c(C)c1C=Nn1c(-c2ccc(C(C)(C)C)cc2)n[nH]c1=S,.,.,.,-,.,.,.,.,.,.,.,
COc1cc(/C=C2\SC(=S)N(NS(=O)(=O)c3ccc(C)cc3)C2=O)ccc1O,-,-,-,-,-,-,.,-,-,-,-,
Cc1ccc(C(C[N+](=O)[O-])c2c(C)[nH]n(-c3ccccc3)c2=O)cc1 (centres undefined),51.4,401.2,-,52.5,-,-,-,.,.,.,.,UCH37 confirm=-
N#CCCN(C(=O)COC(=O)c1cccc(S(=O)(=O)Nc2ccc([N+](=O)[O-])cc2)c1)c1ccccc1,-,-,-,-,-,-,.,.,.,.,.,
Cc1ccc(NC(=O)N[C@@H](CC(C)C)C(=O)O)c(C)c1,-,-,-,-,-,-,.,.,.,.,.,
O=C(NCc1ccncc1)C(=O)NN=Cc1ccccc1OCc1ccccc1,.,.,.,-,.,.,.,.,.,.,.,
Cc1cc(C)nc(N/C(=N\S(=O)(=O)Cc2ccccc2)Nc2ccccc2Br)n1,.,-,-,-,12.6,-,.,-,-,-,-,
O=C(COC(=O)c1ccccc1SCC(=O)N1CCCC1)NC1CCCCC1,-,792.0,-,-,-,-,-,.,.,.,.,
O=C(O)c1cc(-c2ccc(C=NN3C(=O)C4C5C=CC(CC5)C4C3=O)o2)ccc1Cl (centres undefined),.,.,.,-,.,.,.,.,.,.,.,
S=C(NCC1CCCO1)N1CCc2ccccc2C1 (centres undefined),-,-,-,-,-,-,.,-,-,-,-,
COc1cc(/C=N/n2cnnc2)ccc1OCc1ccccc1,-,540,-,.,-,-,-,.,.,.,.,
COc1ccc(-c2nc3ccccc3c(=O)n2CCOc2ccccc2C)cc1,-,-,-,-,0.8,-,.,-,-,-,-,
Cc1cc(C(=O)NN=Cc2cccs2)n[nH]1,.,.,.,-,.,.,.,.,.,.,.,
Cc1ccc(S(=O)(=O)N2CCOCC2)cc1NC(=O)COC(=O)CNC(=O)c1ccccc1,-,531.6,-,-,9.1,-,-,-,-,-,-,
Cc1ccc(OCC(=O)NN2C(=O)c3ccccc3C2=O)c(C)c1,-,436,-,-,-,-,-,.,.,.,.,
O=C(NN1C(=O)/C(=C/c2cccs2)SC1=S)c1cccnc1,.,-,.,-,-,.,.,-,-,-,-,
O=C(Oc1c(-c2ccccc2)c(=O)n2c3c(cccc13)CC2)c1ccccc1,.,-,.,-,-,.,.,-,-,-,-,
Cn1nc([N+](=O)[O-])nc1Sc1ccc(Cl)cc1,-,-,-,-,0.8,-,.,-,-,-,-,
O=c1/c(=C/c2ccco2)sc2nc(-c3ccccc3Br)nn12,.,381.3,-,.,-,-,-,-,-,-,-,
COCCCNC(=S)NN=Cc1ccc(N(C)C)cc1Cl,.,.,.,-,.,.,.,.,.,.,.,
CC(=C/C(=O)O)/C=C/c1ccco1,-,-,-,-,2.4,-,.,-,-,-,-,
COc1ccc(C(=O)CN2C(=O)NC3(CCCCCC3)C2=O)cc1,-,-,-,-,6.2,-,.,-,-,-,-,
CCOc1ccc(S(=O)(=O)N2CCC(C(=O)N3CCN(c4ccccc4)CC3)CC2)cc1,-,487,-,-,-,-,-,.,.,.,.,
CCC1=[N+]([O-])C(C)(C(C)=NO)N(O)C1(C)C (centres undefined),.,.,.,-,.,.,.,.,.,.,.,
c1ccc2nc3c(nc2c1)OCC1CCCCN31 (centres undefined),-,360.0,-,-,0.8,-,-,-,-,-,-,
SMILES,ARNT TACC3 PPI,SUMO Mot1 rescue,RTF Ca sens inh,UCH37 inh,Efflux pump mplx,RTF Ca sens act,Mot1 SUMO dose,Cmpd fluor yeast,Mdr1 pump inh,CaCdr2 efflux inh,CaCdr1 efflux inh,others
O=C(O)c1ccc(NN=Cc2cccc3cccnc23)cc1,.,.,.,-,.,.,.,.,.,.,.,
CC(/C=C1\SC(=S)N(NS(=O)(=O)c2ccc(C)cc2)C1=O)=C\c1ccccc1,-,-,-,-,-,-,.,-,-,-,-,
O=C(NN=Cc1ccco1)c1ccc(NC(=O)C2CC2)cc1,.,.,.,-,.,.,.,.,.,.,.,
CCOC(=O)c1cc(-c2ccccc2)n[nH]1,-,-,-,-,-,-,.,.,.,.,.,
COCC1CCN(C(=O)c2cc(COc3ccc(OC)c4ccccc34)on2)C1 (centres undefined),-,-,-,-,7.2,-,.,-,-,-,-,
CCOC(=O)/C(C#N)=C\c1ccc(CC)s1,-,+,-,-,-,-,-,.,.,.,.,
Cc1ccc2nc(SCC(=O)Nc3cccc(S(N)(=O)=O)c3)[nH]c2c1,-,741,-,-,-,-,-,.,.,.,.,
CN(C)C(=O)CSc1nc2ccc(N3C(=O)c4ccccc4C3=O)cc2s1,-,561.8,-,-,0.7,-,-,-,-,-,-,
Cc1ccccc1OCC(=O)Nc1nnc(-c2ccco2)s1,-,-,-,-,-,-,.,-,-,-,-,
CCOC(=O)C1=C(CS(=O)(=O)c2ccccc2)NC(=O)NC1c1ccccc1 (centres undefined),-,-,-,-,0.5,-,.,-,-,-,-,
Cc1cc(NC(=O)CCC(=O)N(c2cccnc2)C(C(=O)NC2CCCC2)c2ccccc2)no1 (centres undefined),.,+,-,-,-,-,-,-,-,-,-,
COCCOC(=O)c1c(C)oc2ccc(NS(=O)(=O)c3ccc(F)cc3)cc12,-,-,-,-,0.4,-,.,-,-,-,-,
CCc1nnc(NS(=O)(=O)c2ccc(NC(=S)NC(=O)/C=C/c3ccccc3)cc2)s1,-,-,-,-,5.8,-,.,-,-,-,-,
Cc1ccc(C=NN(C)C2=NS(=O)(=O)c3ccccc32)o1,.,.,.,-,.,.,.,.,.,.,.,
COc1ccc2c(c1)OC[C@H]1[C@H]2N2C(=O)c3cc(C)ccc3NC(=O)[C@@]2(C)[C@H]1c1ccccc1,-,+,-,.,5.1,-,-,-,-,-,-,
Cc1ccc(Cn2nnc3c(=O)[nH]c(C4CCN(S(=O)(=O)c5ccc(F)cc5)CC4)nc32)cc1,-,-,-,-,-,-,.,-,-,-,-,
